Measured values reported in ChEMBL document CHEMBL1123181 (J Med Chem, 1986).

How the values were obtained:
[1] = target: T1, Angiotensin-converting enzyme (Oryctolagus cuniculus, UniProt P12822); assay: Inhibition of the activity of rabbit lung Angiotensin I converting enzyme
T1 sequence (P12822 whole entry): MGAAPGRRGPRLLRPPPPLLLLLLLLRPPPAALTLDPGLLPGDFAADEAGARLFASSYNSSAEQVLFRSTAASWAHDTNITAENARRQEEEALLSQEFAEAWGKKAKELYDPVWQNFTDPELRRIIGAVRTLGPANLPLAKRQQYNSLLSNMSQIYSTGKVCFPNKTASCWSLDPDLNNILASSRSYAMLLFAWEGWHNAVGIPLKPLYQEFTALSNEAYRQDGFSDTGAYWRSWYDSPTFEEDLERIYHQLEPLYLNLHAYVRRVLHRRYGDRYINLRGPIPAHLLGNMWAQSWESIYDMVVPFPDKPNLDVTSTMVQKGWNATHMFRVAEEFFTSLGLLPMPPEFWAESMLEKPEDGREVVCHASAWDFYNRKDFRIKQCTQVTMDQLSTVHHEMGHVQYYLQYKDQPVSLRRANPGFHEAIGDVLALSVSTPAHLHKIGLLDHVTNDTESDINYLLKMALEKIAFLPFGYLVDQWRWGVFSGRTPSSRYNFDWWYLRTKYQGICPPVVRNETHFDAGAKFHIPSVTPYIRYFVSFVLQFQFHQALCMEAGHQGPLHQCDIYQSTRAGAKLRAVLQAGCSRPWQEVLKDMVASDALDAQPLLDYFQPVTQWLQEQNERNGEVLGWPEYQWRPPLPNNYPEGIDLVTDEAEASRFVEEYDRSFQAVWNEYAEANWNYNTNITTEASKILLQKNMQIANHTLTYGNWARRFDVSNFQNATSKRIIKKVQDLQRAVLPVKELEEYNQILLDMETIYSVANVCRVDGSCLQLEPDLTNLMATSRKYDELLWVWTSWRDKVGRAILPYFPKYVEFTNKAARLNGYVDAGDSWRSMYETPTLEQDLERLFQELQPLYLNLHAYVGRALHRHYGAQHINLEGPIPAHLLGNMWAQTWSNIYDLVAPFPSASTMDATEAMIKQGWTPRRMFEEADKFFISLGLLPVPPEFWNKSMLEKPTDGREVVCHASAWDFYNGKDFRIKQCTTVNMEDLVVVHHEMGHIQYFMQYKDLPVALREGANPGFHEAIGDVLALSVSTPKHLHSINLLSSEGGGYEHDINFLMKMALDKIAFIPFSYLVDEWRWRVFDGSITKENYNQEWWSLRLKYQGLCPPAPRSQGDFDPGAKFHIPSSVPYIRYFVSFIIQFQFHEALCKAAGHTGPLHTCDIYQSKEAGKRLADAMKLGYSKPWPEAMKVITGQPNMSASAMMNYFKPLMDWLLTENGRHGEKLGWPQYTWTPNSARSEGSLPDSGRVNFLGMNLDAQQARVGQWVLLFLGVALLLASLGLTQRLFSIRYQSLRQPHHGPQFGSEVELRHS
Method in brief: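 Rabbit lung acetone-powder ACE, crude and dialyzed. Enzyme was added to substrate ± inhibitor and the reaction stopped with HCl after 10 min. Hippuric acid was extracted into AcOEt and read at 228 nm.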

[2] = target: T1, Angiotensin-converting enzyme; assay: In vitro inhibition of Angiotensin I converting enzyme activity in rabbit lung; type: tissue-based; details: read-out: I50
[3] = target: Angiotensin-converting enzyme (Rattus norvegicus) (UniProt P47820); assay: The time to 50% recovery of the angiotensin I response was measured after po administration at 1.5 mg/kg
Angiotensin-converting enzyme (Rattus norvegicus), sequence (P47820 whole entry, looked up): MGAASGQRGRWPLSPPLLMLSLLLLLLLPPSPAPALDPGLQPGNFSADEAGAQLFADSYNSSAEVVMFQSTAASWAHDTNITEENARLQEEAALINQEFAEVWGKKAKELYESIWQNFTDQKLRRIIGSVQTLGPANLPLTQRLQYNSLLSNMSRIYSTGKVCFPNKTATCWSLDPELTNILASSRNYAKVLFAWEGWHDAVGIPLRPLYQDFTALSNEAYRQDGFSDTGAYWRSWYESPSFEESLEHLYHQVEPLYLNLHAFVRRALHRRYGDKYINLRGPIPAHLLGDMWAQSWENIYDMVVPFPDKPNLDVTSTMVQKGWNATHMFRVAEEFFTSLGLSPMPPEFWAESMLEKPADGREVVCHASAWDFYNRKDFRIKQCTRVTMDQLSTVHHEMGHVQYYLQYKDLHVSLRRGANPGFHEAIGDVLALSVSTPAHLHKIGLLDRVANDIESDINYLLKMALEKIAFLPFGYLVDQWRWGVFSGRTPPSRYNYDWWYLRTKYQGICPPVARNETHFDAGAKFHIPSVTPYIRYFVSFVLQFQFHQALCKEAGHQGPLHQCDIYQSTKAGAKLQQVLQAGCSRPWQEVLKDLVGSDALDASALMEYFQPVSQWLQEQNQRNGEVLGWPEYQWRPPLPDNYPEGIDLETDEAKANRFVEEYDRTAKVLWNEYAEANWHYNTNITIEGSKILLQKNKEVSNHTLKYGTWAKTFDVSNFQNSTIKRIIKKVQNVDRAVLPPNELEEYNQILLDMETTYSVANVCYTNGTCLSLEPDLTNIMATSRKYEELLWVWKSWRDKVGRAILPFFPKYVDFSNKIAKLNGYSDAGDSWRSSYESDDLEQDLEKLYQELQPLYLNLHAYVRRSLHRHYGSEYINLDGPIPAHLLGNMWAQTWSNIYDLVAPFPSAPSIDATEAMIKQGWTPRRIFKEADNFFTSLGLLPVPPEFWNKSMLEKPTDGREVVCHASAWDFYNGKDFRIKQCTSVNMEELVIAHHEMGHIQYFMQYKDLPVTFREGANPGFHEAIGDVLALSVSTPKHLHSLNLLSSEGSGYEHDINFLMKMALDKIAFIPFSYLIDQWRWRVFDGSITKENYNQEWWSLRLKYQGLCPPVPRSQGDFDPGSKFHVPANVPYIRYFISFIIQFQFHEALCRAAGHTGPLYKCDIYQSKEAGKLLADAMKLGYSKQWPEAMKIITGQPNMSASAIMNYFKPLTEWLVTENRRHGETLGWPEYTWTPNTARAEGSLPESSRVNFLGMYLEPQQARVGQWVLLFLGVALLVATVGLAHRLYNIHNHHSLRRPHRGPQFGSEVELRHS

[4] = target: Angiotensin-converting enzyme (Rattus norvegicus) (UniProt P47820); assay: Percentage inactivation of the angiotensin I induced vasopressor response in normotensive conscious rats after po administration at dose 1.5 mg/kg; 20-34
[5] = target: T1, Angiotensin-converting enzyme; assay: In vitro inhibition of Angiotensin I converting enzyme activity at pH 8.5 in rabbit lung; type: tissue-based; details: read-out: I50
[6] = target: Angiotensin-converting enzyme (Rattus norvegicus) (UniProt P47820); assay: The time to 50% recovery of the angiotensin I response was measured after po administration at 1.5 mg/kg; 20-50
[7] = target: Angiotensin-converting enzyme (Rattus norvegicus) (UniProt P47820); assay: Percentage inactivation of the angiotensin I induced vasopressor response in normotensive conscious rats after po administration at dose 1.5 mg/kg; 14-21
[8] = target: Angiotensin-converting enzyme (Rattus norvegicus) (UniProt P47820); assay: The time to 50% recovery of the angiotensin I response was measured after po administration at 0.3 mg/kg
[9] = target: Angiotensin-converting enzyme (Rattus norvegicus) (UniProt P47820); assay: Percentage inactivation of the angiotensin I induced vasopressor response in normotensive conscious rats after po administration at dose 0.3 mg/kg; 15-17; details: at 0.3 mg/kg
[10] = tested on: Rattus norvegicus; assay: Maximum percent change in mean arterial pressure by the compound over control after po administration at 30 mg/kg dosage; type: functional, Artery
Method in brief: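 Spontaneously hypertensive rats kept on a sodium-deficient diet received the agent orally. Value = maximum % change in mean arterial pressure over control. Duration = time outside a control area, defined as the means ±2 SD of arterial pressure and heart rate readings from 45 control rats.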

[11] = tested on: Rattus norvegicus; assay: Time taken by the compound to change arterial pressure outside the control area at a dose of 30mg/kg, po; type: functional, Artery
[12] = target: Angiotensin-converting enzyme (Rattus norvegicus) (UniProt P47820); assay: The time to 50% recovery of the angiotensin I response was measured after po administration at 0.30 mg/kg
[13] = target: Angiotensin-converting enzyme (Rattus norvegicus) (UniProt P47820); assay: Percentage inactivation of the angiotensin I induced vasopressor response in normotensive conscious rats after po administration at dose 0.08 mg/kg; 80-85
[14] = target: Angiotensin-converting enzyme (Rattus norvegicus) (UniProt P47820); assay: The time to 50% recovery of the angiotensin I response was measured after po administration at 0.15 mg/kg; 30-100
[15] = target: Angiotensin-converting enzyme (Rattus norvegicus) (UniProt P47820); assay: Percentage inactivation of the angiotensin I induced vasopressor response in normotensive conscious rats after po administration at dose 0.15 mg/kg; 64-100
[16] = target: Angiotensin-converting enzyme (Rattus norvegicus) (UniProt P47820); assay: The time to 50% recovery of the angiotensin I response was measured after po administration at 1.5 mg/kg; 30-50
[17] = target: Angiotensin-converting enzyme (Rattus norvegicus) (UniProt P47820); assay: The time to 50% recovery of the angiotensin I response was measured after po administration at 0.15 mg/kg; 10-30
[18] = target: Angiotensin-converting enzyme (Rattus norvegicus) (UniProt P47820); assay: Percentage inactivation of the angiotensin I induced vasopressor response in normotensive conscious rats after po administration at dose 1.50 mg/kg; 73-79
[19] = target: Angiotensin-converting enzyme (Rattus norvegicus) (UniProt P47820); assay: Percentage inactivation of the angiotensin I induced vasopressor response in normotensive conscious rats after po administration at dose 0.15 mg/kg; 24-49
[20] = target: Angiotensin-converting enzyme (Rattus norvegicus) (UniProt P47820); assay: The time to 50% recovery of the angiotensin I response was measured after po administration at 0.15 mg/kg; 60-140
[21] = target: Angiotensin-converting enzyme (Rattus norvegicus) (UniProt P47820); assay: Percentage inactivation of the angiotensin I induced vasopressor response in normotensive conscious rats after po administration at dose 0.15 mg/kg; 85-96
[22] = target: Angiotensin-converting enzyme (Rattus norvegicus) (UniProt P47820); assay: The time to 50% recovery of the angiotensin I response was measured after po administration at 1.5 mg/kg; 0-30
[23] = target: Angiotensin-converting enzyme (Rattus norvegicus) (UniProt P47820); assay: Percentage inactivation of the angiotensin I induced vasopressor response in normotensive conscious rats after po administration at dose 1.5 mg/kg; 0-29
[24] = target: Angiotensin-converting enzyme (Rattus norvegicus) (UniProt P47820); assay: Percentage inactivation of the angiotensin I induced vasopressor response in normotensive conscious rats after po administration at dose 1.5 mg/kg; 3-5
[25] = target: Angiotensin-converting enzyme (Rattus norvegicus) (UniProt P47820); assay: The time to 50% recovery of the angiotensin I response was measured after po administration at 1.5 mg/kg; 10-60
[26] = target: Angiotensin-converting enzyme (Rattus norvegicus) (UniProt P47820); assay: Percentage inactivation of the angiotensin I induced vasopressor response in normotensive conscious rats after po administration at dose 1.5 mg/kg; 14-16
[27] = target: Angiotensin-converting enzyme (Rattus norvegicus) (UniProt P47820); assay: The time to 50% recovery of the angiotensin I response was measured after po administration at 1.5 mg/kg; 20-80
[28] = target: Angiotensin-converting enzyme (Rattus norvegicus) (UniProt P47820); assay: Percentage inactivation of the angiotensin I induced vasopressor response in normotensive conscious rats after po administration at dose 1.5 mg/kg; 43-64
[29] = target: Angiotensin-converting enzyme (Rattus norvegicus) (UniProt P47820); assay: Percentage inactivation of the angiotensin I induced vasopressor response in normotensive conscious rats after po administration at dose 1.5 mg/kg; 17-24; details: at 1.5 mg/kg
[30] = target: Angiotensin-converting enzyme (Rattus norvegicus) (UniProt P47820); assay: Percentage inactivation of the angiotensin I induced vasopressor response in normotensive conscious rats after po administration at dose 0.058 mg/kg; 65-70

Row | SMILES | IC50 [1] [nM] | IC50 [2] [nM] | IC50 [5] [nM] | also measured
1 | CC(=O)SC(C)C(=O)N1C(C(=O)O)C(C)(C)SC1(C)C (stereo not given) | > 100000 | – | – | –
2 | CC(=O)SC(C)C(=O)N(CC(=O)O)c1ccc(C)cc1 (stereo not given) | 180 | – | – | –
3 | CC(=O)S[C@H](C)C(=O)N1CSC[C@H]1C(=O)O | 37000 | – | – | –
4 | CC(S)C(=O)N1CSC[C@H]1C(=O)O (stereo in doubt; 37b(R,R)) | 10000 | – | – | –
5 | CC(S)C(=O)N1CSC[C@H]1C(=O)O (stereo in doubt; 37b(S,R)) | 140 | – | – | –
6 | CC(S)C(=O)N1C(C(=O)O)C(C)(C)SC1(C)C (stereo not given) | 21000 | – | – | –
7 | CC(=O)SC(C)C(=O)N(C1CCCC1)C(C)C(=O)O (stereo not given) | 6800 | – | – | –
8 | C[C@H]1CSC(=O)[C@@H]2Cc3ccccc3CN2C1=O (mixture of isomers) | – | – | – | Duration [8]: 10 min; inhibition [9]: 15%
9 | CC(=O)SC(C)C(=O)N(CC(=O)O)C1CCCC1 (stereo not given) | 510 | – | – | –
10 | C[C@H](CS)C(=O)N1CCC[C@H]1C(=O)O [CAPTOPRIL] | – | – | – | MAP [10]: -30%
11 | CC(S)C(=O)N(CC(=O)O)C1CCCC1 (stereo not given) | 57 | – | – | –
12 | CC(=O)SC(C)C(=O)N(C1CCCC1)C(C)(C)C(=O)O (stereo not given) | 95000 | – | – | –
13 | CCOC(=O)[C@H](CCc1ccccc1)N[C@@H](C)C(=O)N1CCC[C@H]1C(=O)O | – | – | – | Duration [11]: >24 h; MAP [10]: -38%; Duration [12]: 210 min; inhibition [13]: 50%
14 | CC(=O)S[C@@H](C)C(=O)N1CSC[C@H]1C(=O)O | 1700 | – | – | –
15 | CC(=O)SC(C)C(=O)N1Cc2ccccc2CC1(C)C(=O)O (stereo not given) | > 100000 | – | – | –
16 | Cc1ccc(N(CC(=O)O)C(=O)C(C)S)cc1 (stereo not given) | 26 | – | – | –
17 | CC1CSC(=O)C2N(C1=O)C(C)(C)SC2(C)C (stereo not given) | – | 50000 | 15000 | Duration [22]: 0 min; inhibition [23]: 0%
18 | C[C@@H]1SC(=O)[C@@]2(C)Cc3ccccc3CN2C1=O | – | > 100000 | > 100000 | Duration [25]: 10 min; inhibition [26]: 14%
19 | CC(S)C(=O)N(C1CCCC1)C(C)C(=O)O (stereo not given) | 6800 | – | – | –
20 | C[C@H](CSC(=O)C(C)(C)C)C(=O)N(CC(=O)O)C1CCCC1 [PIVOPRIL] | – | – | 17 | Duration [11]: >24 h; MAP [10]: -30%; Duration [8]: 60 min; inhibition [30]: 50%
21 | CC1SC(=O)CNC1=O (stereo not given) | – | 1900 | 1900 | –

The next lines start with results.

Row | IC50 [1] [nM] | IC50 [2] [nM] | IC50 [5] [nM] | SMILES | also measured
22 | – | 90000 | – | CC1SC(=O)C(C)(C)N(C2CCCC2)C1=O (stereo not given) | Duration [3]: 20 min; inhibition [4]: 20%
23 | – | > 100000 | 21000 | CC1SC(=O)C2N(C1=O)C(C)(C)SC2(C)C (stereo not given) | Duration [6]: 20 min; inhibition [7]: 14%
24 | – | 800 | – | C[C@H]1CSC(=O)[C@@H]2Cc3ccccc3CN2C1=O | –
25 | – | 26 | 17 | C[C@@H]1CSC(=O)[C@@H]2CCCN2C1=O | Duration [14]: 30 min; inhibition [15]: 64%
26 | – | 150 | 57 | CC1SC(=O)CN(C2CCCC2)C1=O (stereo not given) | Duration [16]: 30 min; Duration [17]: 10 min; inhibition [18]: 73%; inhibition [19]: 24%
27 | – | 12 | 25 | CC1CSC(=O)CN(C2CC3CCC2C3)C1=O (stereo not given) | Duration [20]: 60 min; inhibition [21]: 85%
28 | – | 18 | 45 | CC1CSC(=O)[C@@H]2Cc3ccccc3CN2C1=O (stereo not given in full) | –
29 | – | 27000 | 6800 | CC1SC(=O)C(C)N(C2CCCC2)C1=O (stereo not given) | inhibition [24]: 3%
30 | – | 47 | 58 | CC1CSC(=O)[C@@H]2CSCN2C1=O (stereo not given in full) | Duration [27]: 20 min; inhibition [28]: 43%
31 | – | 33000 | – | CC1SC(=O)[C@@H]2CCCN2C1=O (stereo not given in full) | Duration [3]: 10 min; inhibition [29]: 17%
